Legend:
Homo sapiens [1] = experiment: AUC (0 to 48 hrs) in human assessed as dAc-RFB level at 150 mg, […] coadministered with 700 mg fosamprenavir and 100 mg ritonavir po BID; assay type: ADME, organism-based, Plasma; parameters: dose 150 mg, time < 48 hr, route oral; conditions: in vivo
How it was run: (§1)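 Healthy volunteers received RFB 150 mg every other day with FPV-RTV 700/100 mg BID to steady state. Serial EDTA plasma was sampled on the last treatment day at predose and 0.5–24, 36 and 48 h, then stored at –20°C. AUC0-48 came from noncompartmental analysis (linear up/log-linear down trapezoidal) using actual elapsed sampling times.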

Homo sapiens [2] = experiment: Toxicity in human assessed as chills at 150 mg, […] with 700 mg fosamprenavir and 100 mg ritonavir po BID; assay type: organism-based; conditions: in vivo
Homo sapiens [3] = experiment: Toxicity in human assessed as increase in ALT level at 150 mg, […] with 700 mg fosamprenavir and 100 mg ritonavir po BID; assay type: organism-based; conditions: in vivo
Homo sapiens [4] = experiment: Toxicity in human assessed as psychiatric disorder at 300 mg, po QD; assay type: organism-based; conditions: in vivo
[5] = Cmax in human at 300 mg, po QD; conditions: in vivo
Homo sapiens [6] = experiment: Toxicity in human assessed as rash generalized at 150 mg, […] with 700 mg fosamprenavir and 100 mg ritonavir po BID; assay type: organism-based; conditions: in vivo
Homo sapiens [7] = experiment: Toxicity in human assessed as musculoskeletal and connective tissue disorder at 150 mg, […] with 700 mg fosamprenavir and 100 mg ritonavir po BID; assay type: organism-based; conditions: in vivo
Homo sapiens [8] = experiment: Toxicity in human assessed as gastrointestinal disorder at 150 mg, po QOD coadministered with 700 mg fosamprenavir and 100 mg ritonavir po BID; conditions: in vivo
Homo sapiens [9] = experiment: Toxicity in human assessed as neutropenia at 300 mg, po QD; assay type: organism-based; conditions: in vivo
Homo sapiens [10] = experiment: Toxicity in human assessed as chromaturia at 300 mg, po QD; assay type: organism-based; conditions: in vivo
Homo sapiens [11] = experiment: Toxicity in human assessed as pollakiurea at 300 mg, po QD; assay type: organism-based; conditions: in vivo
[12] = AUC (0 to 48 hrs) in human at 150 mg, […] coadministered with 700 mg fosamprenavir and 100 mg ritonavir po BID; assay type: ADME, organism-based; parameters: time < 48 hr, dose 150 mg, route oral; conditions: plasma; how it was run: as §1
Homo sapiens [13] = experiment: Toxicity in human assessed as skin and subcutaneous tissue disorder at 300 mg, po QD; assay type: organism-based; conditions: in vivo
Homo sapiens [14] = experiment: Toxicity in human assessed as thrombocytopenia at 150 mg, […] with 700 mg fosamprenavir and 100 mg ritonavir po BID; assay type: organism-based; conditions: in vivo
Homo sapiens [15] = experiment: Toxicity in human assessed as fatigue at 150 mg, […] with 700 mg fosamprenavir and 100 mg ritonavir po BID; assay type: organism-based; conditions: in vivo
Homo sapiens [16] = experiment: Toxicity in human assessed as blood and lymphatic system disorder at 300 mg, po QD; assay type: organism-based; conditions: in vivo
Homo sapiens [17] = experiment: Toxicity in human assessed as nausea at 300 mg, po QD; assay type: organism-based; conditions: in vivo
Homo sapiens [18] = experiment: Toxicity in human assessed as increase in ALT level at 300 mg, po QD; assay type: organism-based; conditions: in vivo
Homo sapiens [19] = experiment: Toxicity in human assessed as skin and subcutaneous tissue disorder at 150 mg, […] with 700 mg fosamprenavir and 100 mg ritonavir po BID; assay type: organism-based; conditions: in vivo
Homo sapiens [20] = experiment: Toxicity in human assessed as chills at 300 mg, po QD; assay type: organism-based; conditions: in vivo
clinical = conditions: human, in vivo, po
Homo sapiens [21] = experiment: Toxicity in human assessed as diarrhea disorder at 150 mg, po QOD coadministered with 700 mg fosamprenavir and 100 mg ritonavir po BID; conditions: in vivo
Homo sapiens [22] = experiment: Toxicity in human assessed as blood and lymphatic system disorder at 150 mg, […] with 700 mg fosamprenavir and 100 mg ritonavir po BID; assay type: organism-based; conditions: in vivo
Homo sapiens [23] = experiment: Toxicity in human assessed as rash generalized at 300 mg, po QD; assay type: organism-based; conditions: in vivo
Homo sapiens [24] = experiment: Toxicity in human assessed as nervous system disorder at 150 mg, […] with 700 mg fosamprenavir and 100 mg ritonavir po BID; assay type: organism-based; conditions: in vivo
Homo sapiens [25] = experiment: Toxicity in human assessed as general disorder at 300 mg, po QD; assay type: organism-based; conditions: in vivo
Homo sapiens [26] = experiment: Toxicity in human assessed as pain at 300 mg, po QD; assay type: organism-based; conditions: in vivo
Homo sapiens [27] = experiment: Toxicity in human assessed as insomnia at 300 mg, po QD; assay type: organism-based; conditions: in vivo
Homo sapiens [28] = experiment: Toxicity in human assessed as headache at 300 mg, po QD; assay type: organism-based; conditions: in vivo
Homo sapiens [29] = experiment: Toxicity in human assessed as renal and urinary disorder at 150 mg, […] with 700 mg fosamprenavir and 100 mg ritonavir po BID; assay type: organism-based, Urine; conditions: in vivo
Homo sapiens [30] = experiment: Toxicity in human assessed as decrease in neutrophile count at 300 mg, po QD; assay type: organism-based; parameters: scale not given: the % may be the effect or the level left; conditions: in vivo
Homo sapiens [31] = experiment: Toxicity in human assessed as chromaturia at 150 mg, po QOD coadministered with 700 mg fosamprenavir and 100 mg ritonavir po BID; conditions: in vivo
Homo sapiens [32] = experiment: Toxicity in human assessed as pain at 150 mg, […] with 700 mg fosamprenavir and 100 mg ritonavir po BID; assay type: organism-based; conditions: in vivo
Homo sapiens [33] = experiment: Toxicity in human assessed as neutropenia at 150 mg, […] with 700 mg fosamprenavir and 100 mg ritonavir po BID; assay type: organism-based; conditions: in vivo
Homo sapiens [34] = experiment: Toxicity in human assessed as thrombocytopenia at 300 mg, po QD; assay type: organism-based; conditions: in vivo
Homo sapiens [35] = experiment: Toxicity in human assessed as increase in neutrophile count at 150 mg, […] with 700 mg fosamprenavir and 100 mg ritonavir po BID; assay type: organism-based; conditions: in vivo
Homo sapiens [36] = experiment: Toxicity in human assessed as insomnia at 150 mg, […] with 700 mg fosamprenavir and 100 mg ritonavir po BID; assay type: organism-based; conditions: in vivo
Homo sapiens [37] = experiment: Toxicity in human assessed as increase in neutrophile count at 300 mg, po QD; assay type: organism-based; conditions: in vivo
Homo sapiens [38] = experiment: Toxicity in human assessed as psychiatric disorder at 150 mg, […] with 700 mg fosamprenavir and 100 mg ritonavir po BID; assay type: organism-based; conditions: in vivo
Homo sapiens [39] = experiment: Toxicity in human assessed as decrease in neutrophile count at 150 mg, […] with 700 mg fosamprenavir and 100 mg ritonavir po BID; assay type: organism-based; parameters: scale not given: the % may be the effect or the level left; conditions: in vivo
Homo sapiens [40] = experiment: Toxicity in human assessed as diarrhea at 300 mg, po QD; assay type: organism-based; conditions: in vivo
Homo sapiens [41] = experiment: Toxicity in human assessed as fatigue at 300 mg, po QD; assay type: organism-based; conditions: in vivo
Homo sapiens [42] = experiment: Toxicity in human assessed as headache at 150 mg, […] with 700 mg fosamprenavir and 100 mg ritonavir po BID; assay type: organism-based; conditions: in vivo
Homo sapiens [43] = experiment: Toxicity in human assessed as general disorder at 150 mg, […] with 700 mg fosamprenavir and 100 mg ritonavir po BID; assay type: organism-based; conditions: in vivo
Homo sapiens [44] = experiment: Toxicity in human assessed as myalgia at 300 mg, po QD; assay type: organism-based; conditions: in vivo
[45] = AUC (0 to 48 hrs) in human at 300 mg, po QD; assay type: ADME, organism-based; parameters: time < 48 hr, dose 300 mg, route oral; conditions: plasma
How it was run: (§2)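 Volunteers took RFB 300 mg QD alone to steady state. Serial EDTA plasma was sampled on the last treatment day at predose and 0.5–24 h, then stored at –20°C. AUC0-24 came from noncompartmental analysis (linear up/log-linear down trapezoidal) using actual times, and was doubled to estimate AUC0-48.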

Homo sapiens [46] = experiment: Toxicity in human assessed as renal and urinary disorder at 300 mg, po QD; assay type: organism-based, Urine; conditions: in vivo
Homo sapiens [47] = experiment: Toxicity in human assessed as nausea at 150 mg, po QOD coadministered with 700 mg fosamprenavir and 100 mg ritonavir po BID; conditions: in vivo
Homo sapiens [48] = experiment: Toxicity in human assessed as nervous system disorder at 300 mg, po QD; assay type: organism-based; conditions: in vivo
Homo sapiens [49] = experiment: Toxicity in human assessed as gastrointestinal disorder at 300 mg, po QD; assay type: organism-based; conditions: in vivo
Homo sapiens [50] = experiment: Toxicity in human assessed as pollakiurea at 150 mg, po QOD coadministered with 700 mg fosamprenavir and 100 mg ritonavir po BID; conditions: in vivo
Homo sapiens [51] = experiment: Toxicity in human assessed as musculoskeletal and connective tissue disorder at 300 mg, po QD; assay type: organism-based; conditions: in vivo
Homo sapiens [52] = experiment: AUC (0 to 48 hrs) in human assessed as dAc-RFB level at 300 mg, po QD; assay type: ADME, organism-based, Plasma; parameters: dose 300 mg, time < 48 hr, route oral; conditions: in vivo; how it was run: as §2
Homo sapiens [53] = experiment: Toxicity in human assessed as myalgia at 150 mg, po QOD coadministered with 700 mg fosamprenavir and 100 mg ritonavir po BID; conditions: in vivo

AUC (Homo sapiens [1]): 4600 ng·h/mL
Cmax [5]: 313 ng/mL
AUC at 48 h [12]: 5810 ng·h/mL
Cmax (clinical): 268 ng/mL
AUC at 48 h [45]: 6110 ng·h/mL
AUC (Homo sapiens [52]): 411 ng·h/mL
Structure (SMILES): CO[C@H]1/C=C/O[C@@]2(C)Oc3c(C)c(O)c4c(c3C2=O)C2=NC3(CCN(CC(C)C)CC3)NC2=C(NC(=O)/C(C)=C\C=C\[C@H](C)[C@H](O)[C@@H](C)[C@@H](O)[C@@H](C)[C@H](OC(C)=O)[C@@H]1C)C4=O [RIFABUTIN]
Activity (Homo sapiens [2]): 3%
Activity (Homo sapiens [3]): 5%
Activity (Homo sapiens [4]): 5%
Activity (Homo sapiens [6]): 2%
Activity (Homo sapiens [7]): 5%
Activity (Homo sapiens [8]): 7%
Activity (Homo sapiens [9]): 2%
Activity (Homo sapiens [10]): 0%
Activity (Homo sapiens [11]): 6%
Activity (Homo sapiens [13]): 0%
Activity (Homo sapiens [14]): 3%
Activity (Homo sapiens [15]): 4%
Activity (Homo sapiens [16]): 3%
Activity (Homo sapiens [17]): 6%
Activity (Homo sapiens [18]): 0%
Activity (Homo sapiens [19]): 6%
Activity (Homo sapiens [20]): 0%
Activity (Homo sapiens [21]): 4%
Activity (Homo sapiens [22]): 3%
Activity (Homo sapiens [23]): 0%
Activity (Homo sapiens [24]): 55%
Activity (Homo sapiens [25]): 3%
Activity (Homo sapiens [26]): 2%
Activity (Homo sapiens [27]): 4%
Activity (Homo sapiens [28]): 35%
Activity (Homo sapiens [29]): 50%
Activity (Homo sapiens [30]): 3%
Activity (Homo sapiens [31]): 4%
Activity (Homo sapiens [32]): 1%
Activity (Homo sapiens [33]): 1%
Activity (Homo sapiens [34]): 0%
Activity (Homo sapiens [35]): 3%
Activity (Homo sapiens [36]): 1%
Activity (Homo sapiens [37]): 0%
Activity (Homo sapiens [38]): 2%
Activity (Homo sapiens [39]): 3%
Activity (Homo sapiens [40]): 0%
Activity (Homo sapiens [41]): 0%
Activity (Homo sapiens [42]): 45%
Activity (Homo sapiens [43]): 7%
Activity (Homo sapiens [44]): 0%
Activity (Homo sapiens [46]): 59%
Activity (Homo sapiens [47]): 9%
Activity (Homo sapiens [48]): 35%
Activity (Homo sapiens [49]): 2%
Activity (Homo sapiens [50]): 12%
Activity (Homo sapiens [51]): 2%
Activity (Homo sapiens [53]): 4%

Source: ChEMBL document CHEMBL1151470, “Pharmacokinetic interaction between fosamprenavir-ritonavir and rifabutin in healthy subjects” (Antimicrob Agents Chemother, 2008)
